Measurements: ChEMBL document CHEMBL1138183, “Design, synthesis, and biological evaluation of isoquinoline-1,3,4-trione derivatives as potent caspase-3 inhibitors” (J Med Chem, 2006)
The source made the active and inactive calls. The rule behind the calls is not given here. Peptide text beside a SMILES is read from it. * marks the point of attachment. Cbz = O=C(OCc1ccccc1)*; CH2F = FC*

Tests used:
Caspase-7 = target: T1, Caspase-7 (Homo sapiens, UniProt P55210); assay: Inhibition of caspase7
T1 sequence (P55210 whole entry): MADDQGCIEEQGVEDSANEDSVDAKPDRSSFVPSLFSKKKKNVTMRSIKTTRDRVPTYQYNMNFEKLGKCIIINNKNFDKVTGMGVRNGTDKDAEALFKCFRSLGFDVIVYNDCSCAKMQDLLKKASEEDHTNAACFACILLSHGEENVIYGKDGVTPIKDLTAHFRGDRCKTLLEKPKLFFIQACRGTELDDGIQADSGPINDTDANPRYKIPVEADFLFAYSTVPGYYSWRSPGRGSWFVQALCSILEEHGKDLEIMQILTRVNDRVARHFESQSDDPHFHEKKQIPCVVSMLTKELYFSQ
Method in brief: (§1)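 Enzymes (caspases 2, 6 and 7; proteasome, trypsin, thrombin, papain, calpain-I) preincubated with inhibitor 30 min in their own buffer at optimal pH. Substrates at 10–100 µM, assayed at 35 °C. pNA release followed at 405 nm for 1–3 min; initial hydrolysis rate taken.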

Papain = target: T2, Papain (Carica papaya, UniProt P00784); assay: Inhibition of papain; method in brief: as §1
T2 sequence (P00784 whole entry): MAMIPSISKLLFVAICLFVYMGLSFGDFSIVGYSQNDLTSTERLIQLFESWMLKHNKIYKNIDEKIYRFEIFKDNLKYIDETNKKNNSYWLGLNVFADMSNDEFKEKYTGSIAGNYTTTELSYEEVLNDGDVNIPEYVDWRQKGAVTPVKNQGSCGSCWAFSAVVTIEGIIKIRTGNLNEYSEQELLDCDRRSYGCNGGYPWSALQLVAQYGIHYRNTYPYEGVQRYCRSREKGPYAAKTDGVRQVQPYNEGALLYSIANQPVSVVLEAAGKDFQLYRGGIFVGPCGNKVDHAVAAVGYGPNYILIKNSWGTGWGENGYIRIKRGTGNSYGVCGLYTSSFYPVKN

Prothrombin = Prothrombin (Homo sapiens, UniProt P00734); assay: Inhibition of thrombin; method in brief: as §1
Proteasome = assay: Inhibition of proteasome; format: subcellular; method in brief: as §1
Caspase-2 = target: T3, Caspase-2 (Homo sapiens, UniProt P42575); assay: Inhibition of caspase2; method in brief: as §1
T3 sequence (P42575 whole entry): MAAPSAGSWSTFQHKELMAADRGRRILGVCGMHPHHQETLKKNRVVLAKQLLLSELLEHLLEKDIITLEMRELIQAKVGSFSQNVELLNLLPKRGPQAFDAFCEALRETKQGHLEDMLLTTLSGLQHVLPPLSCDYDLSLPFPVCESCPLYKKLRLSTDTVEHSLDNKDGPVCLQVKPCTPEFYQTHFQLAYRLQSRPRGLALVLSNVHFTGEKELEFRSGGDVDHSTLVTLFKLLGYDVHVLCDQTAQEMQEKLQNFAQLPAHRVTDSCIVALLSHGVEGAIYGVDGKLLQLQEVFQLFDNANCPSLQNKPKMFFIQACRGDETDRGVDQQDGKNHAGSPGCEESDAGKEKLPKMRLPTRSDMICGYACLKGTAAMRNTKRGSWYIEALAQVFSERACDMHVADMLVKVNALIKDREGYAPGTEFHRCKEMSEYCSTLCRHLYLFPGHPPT

Caspase-8 = Caspase-8 (Homo sapiens, UniProt Q14790); assay: Inhibition of caspase8
Sequence of Caspase-8 (Q14790 217-374 limits assumed): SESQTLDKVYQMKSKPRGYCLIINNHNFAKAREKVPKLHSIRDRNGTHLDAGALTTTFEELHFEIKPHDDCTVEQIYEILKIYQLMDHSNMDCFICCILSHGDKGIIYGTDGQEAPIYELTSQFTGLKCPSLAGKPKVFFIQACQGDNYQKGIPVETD
Sequence of Caspase-8 (Q14790 385-479 limits assumed): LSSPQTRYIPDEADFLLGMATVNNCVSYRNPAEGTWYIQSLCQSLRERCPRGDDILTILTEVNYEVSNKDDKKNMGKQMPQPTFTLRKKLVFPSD

Caspase-6 = target: T4, Caspase-6 (Homo sapiens, UniProt P55212); assay: Inhibition of caspase6; method in brief: as §1
T4 sequence (P55212 whole entry): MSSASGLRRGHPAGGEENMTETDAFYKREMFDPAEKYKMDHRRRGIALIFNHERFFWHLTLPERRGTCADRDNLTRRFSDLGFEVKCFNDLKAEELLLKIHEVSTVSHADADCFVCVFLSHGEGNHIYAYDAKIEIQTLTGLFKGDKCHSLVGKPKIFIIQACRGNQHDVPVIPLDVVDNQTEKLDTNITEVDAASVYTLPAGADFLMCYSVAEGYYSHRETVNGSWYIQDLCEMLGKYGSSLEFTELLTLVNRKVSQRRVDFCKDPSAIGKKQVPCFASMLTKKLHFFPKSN

Calpain 1 = Calpain 1 (Homo sapiens, UniProt P07384); assay: Inhibition of calpain1; format: protein-complex assay; method in brief: as §1
Sequence of Calpain 1 (P04632 whole entry): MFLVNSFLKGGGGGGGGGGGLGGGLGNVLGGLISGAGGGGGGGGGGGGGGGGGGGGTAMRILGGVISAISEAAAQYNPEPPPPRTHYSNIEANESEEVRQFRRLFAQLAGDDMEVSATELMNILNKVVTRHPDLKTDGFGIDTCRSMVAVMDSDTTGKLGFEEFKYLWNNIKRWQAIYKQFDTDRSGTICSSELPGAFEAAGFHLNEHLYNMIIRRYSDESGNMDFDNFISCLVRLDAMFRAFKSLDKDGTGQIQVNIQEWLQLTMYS
Sequence of Calpain 1 (P07384 whole entry): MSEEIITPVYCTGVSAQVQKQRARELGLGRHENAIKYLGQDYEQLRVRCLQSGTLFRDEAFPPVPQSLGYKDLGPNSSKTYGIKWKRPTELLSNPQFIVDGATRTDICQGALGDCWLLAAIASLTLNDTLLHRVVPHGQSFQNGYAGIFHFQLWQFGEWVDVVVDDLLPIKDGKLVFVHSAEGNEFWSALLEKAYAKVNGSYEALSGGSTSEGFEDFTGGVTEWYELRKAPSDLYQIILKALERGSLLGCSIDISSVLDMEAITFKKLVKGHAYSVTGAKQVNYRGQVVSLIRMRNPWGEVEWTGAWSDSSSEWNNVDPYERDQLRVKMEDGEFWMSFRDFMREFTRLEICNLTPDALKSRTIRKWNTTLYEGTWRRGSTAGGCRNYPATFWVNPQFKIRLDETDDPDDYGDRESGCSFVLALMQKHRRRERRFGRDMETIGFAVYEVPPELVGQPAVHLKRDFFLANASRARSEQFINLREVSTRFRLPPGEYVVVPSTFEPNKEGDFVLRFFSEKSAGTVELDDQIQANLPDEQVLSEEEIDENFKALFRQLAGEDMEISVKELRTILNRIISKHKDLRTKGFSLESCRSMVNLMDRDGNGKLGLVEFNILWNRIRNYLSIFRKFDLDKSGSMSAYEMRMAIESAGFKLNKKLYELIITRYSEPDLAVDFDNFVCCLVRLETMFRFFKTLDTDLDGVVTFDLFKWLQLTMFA

Caspase-3 = target: T5, Caspase-3 (Homo sapiens, UniProt P42574); assay: Inhibition of caspase3
T5 sequence (P42574 whole entry): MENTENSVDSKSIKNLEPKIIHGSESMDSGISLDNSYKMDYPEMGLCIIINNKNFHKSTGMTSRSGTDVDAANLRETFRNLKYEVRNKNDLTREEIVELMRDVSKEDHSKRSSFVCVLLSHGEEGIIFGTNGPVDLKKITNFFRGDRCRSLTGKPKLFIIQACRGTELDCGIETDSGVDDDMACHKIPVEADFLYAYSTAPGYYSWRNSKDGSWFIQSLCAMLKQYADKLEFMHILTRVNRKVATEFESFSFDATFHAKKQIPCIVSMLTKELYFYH

Trypsin = Trypsin (Homo sapiens, UniProt P07477+P07478+P35030); assay: Inhibition of trypsin; format: protein assay; method in brief: as §1
Caspase-3 (Homo sapiens) = target: T6, Caspase-3 (Homo sapiens) (UniProt P42574); assay: Inhibition of caspase3 activity in camptothecin-induced apoptotic Jurkat T cells at 2 uM; format: functional, cell-based
T6 sequence (whole entry): T5 sequence (P42574 whole entry)
Method in brief: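 Jurkat cells (1 × 10⁵ cells/mL) preincubated 30 min at 37 °C, given inhibitor for 2 h, then 2 µM camptothecin for 4 h. Lysed by freeze–thaw cycles, spun at 12000g. Lysate assayed with 100 µM Ac-DEVD-AMC in HEPES pH 7.0, sucrose, CHAPS and DTT. AMC fluorescence (ex 360/em 460 nm) read 20 min at room temperature, normalised to Bradford protein.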

Rattus norvegicus = assay: Decrease in infarct volume of ischemic damage in transient MCA occlusion model of Sprague-Dawley rat at 1 mg/kg, sc; format: functional
Method in brief: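 Male Sprague-Dawley rats (200–240 g); transient MCA occlusion for 1.5 h. Drug in DMSO given sc at 0.5 mL/kg, 5 min after occlusion start. Sacrifice at 24 h; 2 mm coronal slices stained with TTC. Infarct volume corrected by indirect method (contralateral minus intact ipsilateral area); n=8 per group, mean ± SE vs saline-treated animals, one-way ANOVA with Dunnett's test.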

Structure (SMILES) | IC50 (Caspase-7) [nM] | IC50 (Papain) [nM] | IC50 (Prothrombin) [nM] | IC50 (Proteasome) [nM] | IC50 (Caspase-2) [nM] | IC50 (Caspase-8) [nM] | IC50 (Caspase-6) [nM] | IC50 (Calpain 1) [nM] | IC50 (Caspase-3) [nM] | IC50 (Trypsin) [nM] | Activity (Caspase-3 (Homo sapiens)) [RFU/µg/min] | Activity (Rattus norvegicus) | Activity (Rattus norvegicus; route subcutaneous) [%]
O=C(CCCl)Nc1ccc2c(c1)C(=O)C(=O)NC2=O | 139 | > 5000 | > 5000 | > 5000 | 530 | 575 | 283 | > 5000 | 83 | > 5000 |  |  | 
O=C(CCC(=O)N1CCCCC1)Nc1ccc2c(c1)C(=O)C(=O)NC2=O | 64 | > 5000 | > 5000 | > 5000 | 231 | 288 | 124 | > 5000 | 25 | > 5000 |  |  | 
O=C(O)CCC(=O)Nc1ccc2c(c1)C(=O)C(=O)NC2=O | 136 | > 5000 | > 5000 | > 5000 | 859 | 1120 | 201 | > 5000 | 68 | > 5000 |  |  | 
CC(=O)N[C@@H](CC(=O)O)C(=O)N[C@@H](CCC(=O)O)C(=O)N[C@H](C(=O)N[C@H](C=O)CC(=O)O)C(C)C |  |  |  |  |  |  |  |  |  |  | 3.4 |  | 
CC(C)[C@H](NC(=O)OCc1ccccc1)C(=O)N[C@@H](C)C(=O)N[C@@H](CC(=O)O)C(=O)CF (Cbz-Val-Ala-Asp-CH2F) |  |  |  |  |  |  |  |  |  |  | 3.6 |  | 
O=C1NC(=O)c2ccccc2C1=O | 386 | > 5000 | > 5000 | > 5000 | 1530 |  | 474 | > 5000 |  | > 5000 |  | inactive | 
CC(=O)OC(C(=O)Nc1cccc2c1C(=O)C(=O)NC2=O)c1ccccc1 (configuration not stated) | 63 | > 5000 | > 5000 | > 5000 | 233 | 425 | 216 | > 5000 | 40 | > 5000 |  |  | 
O=C1NC(=O)c2cc(NC(=O)c3ccc([N+](=O)[O-])cc3)ccc2C1=O | 2710 | > 5000 | > 5000 | > 5000 | 5670 | 24700 | 2850 | > 5000 | 1380 | > 5000 |  |  | 
COc1ccccc1NC(=O)CCC(=O)Nc1ccc2c(c1)C(=O)C(=O)NC2=O | 218 | > 5000 | > 5000 | > 5000 | 537 | 835 | 137 | > 5000 | 113 | > 5000 |  |  | 77
